Measurements gathered from unrelated publications.
Protocols differ between the studies behind these lines.
Target: Dual specificity protein kinase CLK3 (CLK3, Homo sapiens, UniProt P49761)

SMILES	assay	setting	quantity	value
C[C@H](NC(=O)c1cnc2n1[C@](C)(Cc1ccc(C#N)cc1)C(=O)N2c1cc(Cl)c(F)c(Cl)c1)C(=O)NC1(c2ccccn2)CC1	cell-free assay, competition with immobilised ligand	1 µM	remaining binding	96%
CCC1(CC)NC(=O)c2c(c3ccc(Cl)c(Cl)c3n2C)C1C#N (centres unmarked)	thermal stability, DSF	10 µM	ΔTm	0.3 °C
COc1cc(Nc2c(C#N)cnc3cc(OCCCN4CCN(C)CC4)c(OC)cc23)c(Cl)cc1Cl	cell-free assay	0.5 µM	remaining signal	94.9%
Nc1cnc(N2CCc3cc(S(=O)(=O)Nc4c(F)cc(Cl)cc4F)cc(N4CCCC4=O)c32)nc1	cell-free assay, competition with immobilised ligand	1 µM	remaining binding	74%
CC(C)(C)c1nc(-c2cccc(NS(=O)(=O)c3c(F)cccc3F)c2F)c(-c2ccnc(N)n2)s1	enzyme activity, inhibitor, radiometric	1 µM	remaining activity	74%
Cc1cc(NC(=O)c2cccc3cc(-c4cccc5[nH]nc(N)c45)ccc23)ccc1F	enzyme activity, inhibitor	0.1 µM	activity vs control	97%
C[C@@H]1CN(c2cc(-c3nn(C)c4ccc(OC5(C)CC5)cc34)ncn2)C[C@H](C)O1	cell-free assay, competition with immobilised ligand	1 µM	remaining binding	98%
O=C1Nc2ccc(Cl)cc2C1=Cc1cc(Cl)c(O)c(Cl)c1	cell-free assay	0.5 µM	remaining signal	90.9%
CCC(=N\O)/C(C)=C/c1ccc(F)cc1	cell-free assay, competition with immobilised ligand	1 µM	remaining binding	73%
O=C1NC(=O)c2cc(Nc3ccc(F)cc3)c(Nc3ccc(F)cc3)cc21	cell-free assay	0.5 µM	remaining signal	93.7%
Cn1c2c(c3ccc(Cl)c(Cl)c31)C(C#N)C1(CCCC1)NC2=O (centres unmarked)	thermal stability, DSF	10 µM	ΔTm	0.3 °C
O=C(Nc1cnn(-c2csc(C(=O)NC3COC3)c2)c1)Nc1ccccc1Cl	enzyme activity, inhibitor	5 µM	remaining activity	120%
O=C(N[C@H]1CCCCC/C=C\C2C[C@@]2(C(=O)O)NC(=O)[C@@H]2C[C@@H](Oc3ccncc3)CN2C1=O)OC1CCCC1 (some centres unmarked)	binding, competition with immobilised ligand	1 µM	remaining binding	93%
CCN(CC)CCNC(=O)c1c(C)[nH]c(/C=C2\C(=O)Nc3ccc(F)cc32)c1C	enzyme activity, inhibitor	0.3 µM	inhibition	-1%
COc1cc(Cl)c(C(=O)N[C@@H](CN[C@H]2CC[C@@H](N)CC2)Cc2ccc(C#N)cc2)cc1-c1ccc(CN[C@H](C)c2ccc(C)cc2)o1	enzyme activity, inhibitor	1 µM	remaining activity	99%
CC(C)(O)[C@H]1CC[C@H](Nc2ccc3ncc(-c4cccc(C(F)(F)F)c4)n3n2)CC1	enzyme activity, inhibitor	1 µM	remaining activity	59.3%
Cn1c2c(c3ccc(Cl)c(Cl)c31)C(C#N)C1(CCCCC1)NC2=O (racemic)	thermal stability, DSF	10 µM	ΔTm	0.4 °C
Cc1ccc(Nc2nccc(N(C)c3ccc4c(C)n(C)nc4c3)n2)cc1S(N)(=O)=O	enzyme activity, inhibitor	0.3 µM	inhibition	2%
COc1cc2ncnc(Nc3ccc(Oc4ccccc4)cc3C)c2cc1OC	enzyme activity, inhibitor	1 µM	inhibition	5%
Clc1ccc(Nc2nnc(Cc3ccncc3)c3ccccc23)cc1	cell-free assay	0.5 µM	remaining signal	105%
